Compounds with a hit are over-represented: about 1.2% of the library has one in this group of screens.
CSN deneddyl inh = blocks human CSN-mediated cullin deneddylation; Q92905; Purified CSN, SCF-Nedd8-OG deneddylation, fluorescence polarization; inhibition, % at 12.5 µM; 360,000 compounds, 0.38% hits; AID 651999;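 active = pattern-corrected inhibition above about 35%, with an unprinted fluorescence ratio check between 0.5 and 1.5, limit read from the data, passing the limit was not always enough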;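 note: 0% = enzyme with substrate and 100% = substrate without enzyme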
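Material: purified human Csn5 enzyme expressed in HEK293T cells / Medium: Tris buffer pH 7.5, NaCl, DTT, Tween-20, trehalose, ovalbumin / Compound dosing: 12.5 µM single point / Schedule: 90 min incubation of compound, enzyme and substrate at room temperature / Signal: fluorescence polarization of the substrate / Control set: no-enzyme wells high, enzyme-with-substrate wells low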
HNF4A DNA FP = change in binding of human HNF4 alpha to DNA. AID 1224865. P41235. 360,000 compounds, 0.3% hits. HNF4a-FITC DNA binding, fluorescence polarization, 1 h. activity change, % at 10 µM; in the data active = activity change above about 30%, passing the limit was not always enough
Target sequence (P41235 whole entry, looked up): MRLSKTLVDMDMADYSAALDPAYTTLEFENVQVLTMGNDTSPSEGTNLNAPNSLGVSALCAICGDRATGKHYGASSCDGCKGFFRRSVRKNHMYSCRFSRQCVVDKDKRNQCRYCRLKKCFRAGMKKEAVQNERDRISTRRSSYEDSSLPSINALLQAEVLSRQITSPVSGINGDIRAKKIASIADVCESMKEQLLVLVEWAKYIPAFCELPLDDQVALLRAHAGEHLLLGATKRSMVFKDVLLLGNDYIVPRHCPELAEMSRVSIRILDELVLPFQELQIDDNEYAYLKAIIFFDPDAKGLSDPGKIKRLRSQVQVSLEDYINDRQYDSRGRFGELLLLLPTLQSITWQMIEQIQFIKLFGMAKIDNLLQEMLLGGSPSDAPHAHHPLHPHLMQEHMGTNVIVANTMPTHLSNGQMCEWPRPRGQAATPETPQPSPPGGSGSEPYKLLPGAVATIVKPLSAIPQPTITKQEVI
TPT1 inhibitor = blocks Candida albicans tRNA 2'-phosphotransferase; inhibition, % at 5 µM; 300,000 compounds, 0.81% hits; recombinant caTPT1, FP RNA substrate dephosphorylation; AID 1962;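 active = inhibition above the mean of all tested compounds plus 3 SD, set per screening campaign, cut at about 24% in these data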;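 note: plate controls were DMSO alone for no effect and ferristatin control at 100 nM for full effect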
Rtt109 Vps75 = C. albicans Rtt109 histone acetyltransferase inhibition; purified Rtt109/Vps75, ThioGlo CoA-SH fluorescence, 4 h; inhibition, % at 34.9 µM; 330,000 compounds, 0.16% hits; AID 540336;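 active = inhibition of at least 50% in every replicate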
TPT1 inh confirm = confirmation of Candida albicans TPT1 inhibitors; shares compounds with TPT1 inhibitor; recombinant caTPT1, fluorescence polarization, RNase T1 coupled; AID 2149; 2,400 compounds, 74% hits; inhibition, % at 5 µM;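 active = inhibition above the primary screen limit, the mean inhibition of all tested compounds plus 3 SD, cut at about 25% in these data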
RNase T1 counter = blocks Aspergillus oryzae RNase T1, a TPT1 counter-screen. inhibition, % at 5 µM. 2,400 compounds, 83% hits. AID 2153. shares compounds with TPT1 inhibitor. RNase T1 cleavage, fluorescence polarization, 1536-well;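 active = inhibition above the solvent-only control well mean plus 3 SD, limit set per screening run, cut at about 23% in these data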;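 note: plate controls were DMSO wells with enzyme for no effect and wells without RNase T1 for full effect; inhibitors block cleavage so intact labeled substrate keeps polarization high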
Target sequence (P00651 whole entry, looked up): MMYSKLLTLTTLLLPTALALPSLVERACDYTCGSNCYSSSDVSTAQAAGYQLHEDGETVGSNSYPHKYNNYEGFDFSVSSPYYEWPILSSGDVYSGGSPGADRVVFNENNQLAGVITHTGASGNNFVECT
The depositor's hits bear a star.

For NS(=O)(=O)c1ccc(-c2ccc(/C=C3\C(=O)Nc4ccccc43)o2)cc1 the results were TPT1 inhibitor 4.
For N#C/C(=C/c1ccc(N2CCCCC2)o1)c1cccc(F)c1 the results were CSN deneddyl inh 26, HNF4A DNA FP 107, TPT1 inhibitor 134*, Rtt109 Vps75 5, TPT1 inh confirm 178* and RNase T1 counter 166*.
`CCn1c2ccccc2c2c3ncc4cccn4c3ccc21` gave CSN deneddyl inh 28, HNF4A DNA FP 24, TPT1 inhibitor 33*, Rtt109 Vps75 1, TPT1 inh confirm 15 and RNase T1 counter 22*.
Screening CC(OC(=O)CCN=C1NS(=O)(=O)c2ccccc21)C(=O)N(C)C1CCCCC1 (centres undefined) returned CSN deneddyl inh 0, HNF4A DNA FP 1, TPT1 inhibitor -3 and Rtt109 Vps75 2.
Screening CCCN1C(=O)/C(=C/c2c(NCCCOCC)nc3c(C)cccn3c2=O)SC1=S returned CSN deneddyl inh 38*, HNF4A DNA FP 50* and Rtt109 Vps75 5.
Screening CC1C/C(=C/c2cccs2)C(=O)/C(=C/c2cccs2)C1 (centres undefined) returned CSN deneddyl inh 23, HNF4A DNA FP 22, TPT1 inhibitor 26*, Rtt109 Vps75 -9, TPT1 inh confirm 10 and RNase T1 counter 14.
Cc1ccc(C2NC(=O)c3c(sc4c3CCN(C)C4)N2)s1 (centres undefined) was read as CSN deneddyl inh 29, HNF4A DNA FP 10, TPT1 inhibitor 64*, TPT1 inh confirm 38* and RNase T1 counter 47*.
`Cc1nc(-c2coc3cc(O)c(C)cc3c2=O)cs1` gave CSN deneddyl inh -5, HNF4A DNA FP -9, TPT1 inhibitor 2 and Rtt109 Vps75 -4.
`COc1ccc(S(=O)(=O)Cc2ccc(C(=O)O)o2)cc1` gave CSN deneddyl inh 7, HNF4A DNA FP -1, TPT1 inhibitor -1 and Rtt109 Vps75 4.
`CC1CCCC(NC(=O)CN2C(=O)NC(c3ccccc3)(c3ccccc3)C2=O)C1C` (centres undefined) gave CSN deneddyl inh -1, HNF4A DNA FP -4 and Rtt109 Vps75 1.
Screening CCC(C)[C@@H](CN)NCC1(c2ccccc2)CC1 (some centres undefined) returned CSN deneddyl inh -3, HNF4A DNA FP -2 and Rtt109 Vps75 -12.
Screening CCOc1ccc(S(=O)(=O)N2CCC(C(=O)Nc3ccccc3N3CCCC3)CC2)cc1 returned CSN deneddyl inh 6 and HNF4A DNA FP 3.
`CC1(C)OC(=O)C(=Cc2ccc(-c3ccc(S(N)(=O)=O)cc3)o2)C(=O)O1` gave CSN deneddyl inh 12, HNF4A DNA FP 10, TPT1 inhibitor 28*, Rtt109 Vps75 0, TPT1 inh confirm 8 and RNase T1 counter 13.
For CCCCCN1C=CC=C/C1=C\C=C(C#N)C#N the results were CSN deneddyl inh 1, HNF4A DNA FP 11, TPT1 inhibitor 41*, TPT1 inh confirm 44* and RNase T1 counter 58*.
Screening Cc1[nH]nc2c1C(c1ccsc1C)C(C#N)=C(N)O2 (centres undefined) returned CSN deneddyl inh 2, HNF4A DNA FP 5 and TPT1 inhibitor -3.
`C#CCNC(=O)c1ccc2sc([C@@H]3O[C@H](CO)[C@H](O)[C@H](O)[C@H]3O)nc2c1` gave CSN deneddyl inh -6 and HNF4A DNA FP 0.
For O=C(O)CCn1c(SCCOc2ccccc2F)nc2ccccc21 the results were CSN deneddyl inh 2, HNF4A DNA FP -1 and Rtt109 Vps75 -2.
Screening Cc1ccc(S(=O)(=O)Oc2ccc(/C=C3/C(=N)N4C(=NC3=O)SN=C4S(C)(=O)=O)cc2)cc1 returned CSN deneddyl inh 7, HNF4A DNA FP 1, TPT1 inhibitor 5 and Rtt109 Vps75 inconclusive.
Screening CC(C)(CN1CCCN(CC(C)(C)C(=O)O)C1=O)C(=O)O returned CSN deneddyl inh 3 and HNF4A DNA FP 2.
For CN(C)c1ccc(/C=C/c2nc3ccccc3c(=O)n2-c2ccc(C(=O)O)cc2)cc1 the results were CSN deneddyl inh -76, HNF4A DNA FP 151, TPT1 inhibitor 144*, Rtt109 Vps75 -14, TPT1 inh confirm 159* and RNase T1 counter 143*.
Screening COc1ccc(Nc2nnc(SCc3cc([N+](=O)[O-])cc4c3OCOC4)s2)cc1 returned CSN deneddyl inh -4, HNF4A DNA FP 0, TPT1 inhibitor 1 and Rtt109 Vps75 -5.
Screening O=C(Nc1ncnc2c1ncn2[C@@H]1O[C@H](/C=C/C(=O)N2CCN(c3ccc(F)cc3)CC2)[C@@H](O)[C@H]1O)c1ccccc1 returned CSN deneddyl inh -2 and HNF4A DNA FP 10.
O=C(O)c1ccc(NS(=O)(=O)/C=C/c2ccccc2)cc1O was read as CSN deneddyl inh -3, HNF4A DNA FP 3, TPT1 inhibitor 24*, Rtt109 Vps75 -8, TPT1 inh confirm 3 and RNase T1 counter 5.
`N#CC(C#N)=C/C(C#N)=C(/N)N1CCN(c2ccc(Cl)cc2)CC1` gave CSN deneddyl inh 4, HNF4A DNA FP 1, TPT1 inhibitor 56*, Rtt109 Vps75 1, TPT1 inh confirm 15 and RNase T1 counter 21.
`O=C(N/N=C/c1c(O)n(-c2ccccc2Cl)c(=O)c2ccccc12)C1COc2ccccc2O1` (centres undefined) gave CSN deneddyl inh 13, HNF4A DNA FP 15, TPT1 inhibitor 26*, Rtt109 Vps75 -7, TPT1 inh confirm 65* and RNase T1 counter 79*.
Screening CCCCc1nc2ccccc2c(N)c1CCC (tested in a mixture with another compound) returned CSN deneddyl inh -4, HNF4A DNA FP -2, TPT1 inhibitor 40*, Rtt109 Vps75 -5, TPT1 inh confirm 4 and RNase T1 counter 5.
CC(=O)Oc1ccc(C2=Cc3ccc(OC(C)=O)cc3OC2C)cc1 (centres undefined) was read as CSN deneddyl inh -2, HNF4A DNA FP 0 and Rtt109 Vps75 10.
For Cc1ccc(-n2c(Cl)c(Cl)nc(Cl)c2=O)cc1 the results were CSN deneddyl inh 11, HNF4A DNA FP 0, TPT1 inhibitor 0 and Rtt109 Vps75 16.
`O=C(N/N=C/c1ccc2c(c1)OCO2)c1cc(-c2ccco2)nc2ccccc12` gave CSN deneddyl inh 43*, HNF4A DNA FP -13 and Rtt109 Vps75 5.
`COc1ccc(/C=C2\SC(c3ccc(C)cc3)=NC2=O)cc1OC` gave CSN deneddyl inh 102, HNF4A DNA FP 86*, TPT1 inhibitor 87*, Rtt109 Vps75 -9, TPT1 inh confirm 84* and RNase T1 counter 90*.

Compound activity (PubChem BioAssay)
